Source: ChEMBL document CHEMBL1137218, “Long hydrocarbon chain ether diols and ether diacids that favorably alter lipid disorders in vivo” (J Med Chem, 2004)

Columns and labels:
[1] = system: Rattus norvegicus; experiment: Serum Triglyceride levels in female obese rats one week post treatment at 10 mg/kg oral dose; pretreatment value = 1185 mg/dL; assay type: functional
[2] = system: Rattus norvegicus; experiment: Serum Triglyceride levels in female obese rats one week post treatment at 30 mg/kg oral dose; pretreatment value = 1004 mg/dL; assay type: functional
[3] = system: Rattus norvegicus; experiment: Serum NEFA levels in female obese rats two weeks post treatment at 100 mg/kg oral dose; pretreatment value = 1.2 mg/dL; assay type: functional
[4] = system: Rattus norvegicus; experiment: Serum HDL cholesterol levels in female obese rats one week post treatment at 30 mg/kg oral dose; pretreatment value = 49 mg/dL; assay type: functional
[5] = system: Rattus norvegicus; experiment: Serum Triglyceride levels in female obese rats one week post treatment at 100 mg/kg oral dose; pretreatment value = 1068 mg/dL; assay type: functional
[6] = system: Rattus norvegicus; experiment: Serum HDL cholesterol levels in female obese rats two weeks post treatment at 30 mg/kg oral dose; pretreatment value = 49 mg/dL; assay type: functional
[7] = system: Rattus norvegicus; experiment: Serum Triglyceride levels in female obese rats two weeks post treatment at 100 mg/kg oral dose; pretreatment value = 1068 mg/dL; assay type: functional
[8] = system: Rattus norvegicus; experiment: Blood glucose levels in female obese rats two weeks post treatment at 10 mg/kg oral dose; pretreatment value = 110 mg/dL; assay type: functional
[9] = system: Rattus norvegicus; experiment: Blood glucose levels in female obese rats two weeks post treatment at 30 mg/kg oral dose; pretreatment value = 106 mg/dL; assay type: functional
[10] = system: Rattus norvegicus; experiment: Insulin levels in female obese rats two weeks post treatment at 3 mg/kg oral dose; pretreatment value = 13.3 ng/mL; assay type: functional
[11] = system: Rattus norvegicus; experiment: Serum NEFA levels in female obese rats one week post treatment at 10 mg/kg oral dose; pretreatment value = 1.4 mg/dL; assay type: functional
[12] = system: Rattus norvegicus; experiment: Serum NEFA levels in female obese rats one week post treatment at 30 mg/kg oral dose; pretreatment value = 1.2 mg/dL; assay type: functional
[13] = system: Rattus norvegicus; experiment: Serum NEFA levels in female obese rats two weeks post treatment at 3 mg/kg oral dose; pretreatment value = 1.1 mg/dL; assay type: functional
[14] = system: Rattus norvegicus; experiment: Insulin levels in female obese rats one week post treatment at 3 mg/kg oral dose; pretreatment value = 13.3 ng/mL; assay type: functional
[15] = system: Rattus norvegicus; experiment: Insulin levels in female obese rats one week post treatment at 30 mg/kg oral dose; pretreatment value = 9 ng/mL; assay type: functional
[16] = system: Rattus norvegicus; experiment: Insulin levels in female obese rats two weeks post treatment at 30 mg/kg oral dose; pretreatment value = 9 ng/mL; assay type: functional
[17] = system: Rattus norvegicus; experiment: Serum Non-HDL cholesterol levels in female obese rats one week post treatment at 3 mg/kg oral dose; pretreatment value = 29 mg/dL; assay type: functional
How it was run: (§1)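 Female obese Zucker fatty rats (10–12 weeks, 400–500 g), once-daily oral gavage in 20% EtOH/80% PEG-200 (v/v) for up to 14 days. Serum drawn after a 6 h fast, pre-dose and at days 7 and 14. Non-HDL cholesterol is serum total cholesterol times the percent area of the non-HDL peaks in a Superose 6HR gel-filtration profile with on-line cholesterol detection. n = 4 per dose.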

[18] = system: Rattus norvegicus; experiment: Blood glucose levels in female obese rats one week post treatment at 10 mg/kg oral dose; pretreatment value = 110 mg/dL; assay type: functional
[19] = system: Rattus norvegicus; experiment: Serum Non-HDL cholesterol levels in female obese rats two weeks post treatment at 3 mg/kg oral dose; pretreatment value = 29 mg/dL
[20] = system: Rattus norvegicus; experiment: Serum Non-HDL cholesterol levels in female obese rats one week post treatment at 10 mg/kg oral dose; pretreatment value = 33 mg/dL
[21] = system: Rattus norvegicus; experiment: Serum HDL cholesterol levels in female obese rats one week post treatment at 3 mg/kg oral dose; pretreatment value = 59 mg/dL; assay type: functional
[22] = system: Rattus norvegicus; experiment: Serum Triglyceride levels in female obese rats one week post treatment at 100 mg/kg oral dose; pretreatment value = 746 mg/dL; assay type: functional
[23] = system: Rattus norvegicus; experiment: Serum NEFA levels in female obese rats two weeks post treatment at 100 mg/kg oral dose; pretreatment value = 1.1 mg/dL; assay type: functional
[24] = system: Rattus norvegicus; experiment: Serum Triglyceride levels in female obese rats one week post treatment at 10 mg/kg oral dose; pretreatment value = 943 mg/dL; assay type: functional
[25] = system: Rattus norvegicus; experiment: Serum Triglyceride levels in female obese rats two weeks post treatment at 3 mg/kg oral dose; pretreatment value = 769 mg/dL; assay type: functional
[26] = system: Rattus norvegicus; experiment: Serum HDL cholesterol levels in female obese rats one week post treatment at 30 mg/kg oral dose; pretreatment value = 42 mg/dL; assay type: functional
[27] = system: Rattus norvegicus; experiment: Serum HDL cholesterol levels in female obese rats two weeks post treatment at 10 mg/kg oral dose; pretreatment value = 56 mg/dL; assay type: functional
[28] = system: Rattus norvegicus; experiment: Serum HDL cholesterol levels in female obese rats two weeks post treatment at 30 mg/kg oral dose; pretreatment value = 42 mg/dL; assay type: functional
[29] = system: Rattus norvegicus; experiment: Blood glucose levels in female obese rats two weeks post treatment at 10 mg/kg oral dose; pretreatment value = 112 mg/dL; assay type: functional
[30] = system: Rattus norvegicus; experiment: Blood glucose levels in female obese rats two weeks post treatment at 30 mg/kg oral dose; pretreatment value = 109 mg/dL; assay type: functional
[31] = system: Rattus norvegicus; experiment: Serum HDL cholesterol levels in female obese rats two weeks post treatment at 100 mg/kg oral dose; pretreatment value = 59 mg/dL; assay type: functional
[32] = system: Rattus norvegicus; experiment: Insulin levels in female obese rats two weeks post treatment at 30 mg/kg oral dose; pretreatment value = 9.3 ng/mL; assay type: functional
[33] = system: Rattus norvegicus; experiment: Insulin levels in female obese rats two weeks post treatment at 100 mg/kg oral dose; pretreatment value = 12.7 ng/mL; assay type: functional
[34] = system: Rattus norvegicus; experiment: Serum NEFA levels in female obese rats one week post treatment at 10 mg/kg oral dose; pretreatment value = 1.2 mg/dL; assay type: functional
[35] = system: Rattus norvegicus; experiment: Serum NEFA levels in female obese rats one week post treatment at 100 mg/kg oral dose; pretreatment value = 1.1 mg/dL; assay type: functional
[36] = system: Rattus norvegicus; experiment: Insulin levels in female obese rats one week post treatment at 3 mg/kg oral dose; pretreatment value = 12.9 ng/mL; assay type: functional
[37] = system: Rattus norvegicus; experiment: Insulin levels in female obese rats one week post treatment at 30 mg/kg oral dose; pretreatment value = 9.3 ng/mL; assay type: functional
[38] = system: Rattus norvegicus; experiment: Insulin levels in female obese rats one week post treatment at 10 mg/kg oral dose; pretreatment value = 8.2 ng/mLL; assay type: functional
[39] = system: Rattus norvegicus; experiment: Serum NEFA levels in female obese rats two weeks post treatment at 10 mg/kg oral dose; pretreatment value = 1.2 mg/dL; assay type: functional
[40] = system: Rattus norvegicus; experiment: Insulin levels in female obese rats one week post treatment at 100 mg/kg oral dose; pretreatment value = 12.7 ng/mL; assay type: functional
[41] = system: Rattus norvegicus; experiment: Serum Non-HDL cholesterol levels in female obese rats one week post treatment at 3 mg/kg oral dose; pretreatment value = 21 mg/dL; assay type: functional; how it was run: as §1
[42] = system: Rattus norvegicus; experiment: Serum Non-HDL cholesterol levels in female obese rats one week post treatment at 10 mg/kg oral dose; pretreatment value = 25 mg/dL; assay type: functional; how it was run: as §1
[43] = system: Rattus norvegicus; experiment: Serum Non-HDL cholesterol levels in female obese rats two weeks post treatment at 3 mg/kg oral dose; pretreatment value = 21 mg/dL; assay type: functional; how it was run: as §1
[44] = system: Rattus norvegicus; experiment: Serum Non-HDL cholesterol levels in female obese rats two weeks post treatment at 10 mg/kg oral dose; pretreatment value = 25 mg/dL; assay type: functional; how it was run: as §1

CC(C)(CO)CCCCCOCCCCCC(C)(C)CO
Activity [1]: 1159 mg/dL | Activity [2]: 191 mg/dL | Activity [3]: 0.7 mg/dL | Activity [4]: 128 mg/dL | Activity [5]: 83 mg/dL | Activity [6]: 138 mg/dL | Activity [7]: 167 mg/dL | Activity [8]: 119 mg/dL | Activity [9]: 141 mg/dL | Activity [10]: 11.4 ng/mL | Activity [11]: 1.3 mg/dL | Activity [12]: 0.89 mg/dL | Activity [13]: 1.5 mg/dL | Activity [14]: 12.2 ng/mL | Activity [15]: 12.4 ng/mL | Activity [16]: 10.4 ng/mL | Activity [17]: 26 mg/dL | Activity [18]: 100 mg/dL | Activity [19]: 29 mg/dL | Activity [20]: 40 mg/dL

CC(C)(CO)CCCCOCCCCC(C)(C)CO
Activity [21]: 70 mg/dL | Activity [22]: 174 mg/dL | Activity [23]: 0.83 mg/dL | Activity [24]: 629 mg/dL | Activity [25]: 934 mg/dL | Activity [26]: 149 mg/dL | Activity [27]: 134 mg/dL | Activity [28]: 222 mg/dL | Activity [29]: 117 mg/dL | Activity [30]: 123 mg/dL | Activity [31]: 263 mg/dL | Activity [32]: 17.4 ng/mL | Activity [33]: 12.8 ng/mL | Activity [34]: 1.2 mg/dL | Activity [35]: 0.76 mg/dL | Activity [36]: 15.1 ng/mL | Activity [37]: 14.2 ng/mL | Activity [38]: 8.9 ng/mL | Activity [39]: 1.1 mg/dL | Activity [40]: 14.5 ng/mL | Activity [41]: 26 mg/dL | Activity [42]: 30 mg/dL | Activity [43]: 29 mg/dL | Activity [44]: 43 mg/dL
